Measurements as given in the array DNA melting data of Ke et al. (doi:10.1101/2024.01.08.574731).

Assays:
[1] = folding enthalpy; higher = less favourable; fluorescence melt of hairpins on a sequencing array, two-state fit; settings: sodium 0.088 M
In short: (§1)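 Folding enthalpy and melting temperature come from bootstrapped two-state fits to Cy3 fluorescence of library hairpins carrying annealed Cy3 and quencher oligos on a sequenced MiSeq flow cell. Imaging was done in 50 mM Na-HEPES pH 8.0, 25 mM NaCl, stepping by 2.5 °C up to 60 °C, and signals were normalised to pre-quench Cy3 and to control constructs. Results of four replicates were combined by inverse variance, and fitted temperatures were raised by 9.35 °C to match UV melts.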

[2] = melting temperature; fluorescence melt of hairpins on a sequencing array, two-state fit, raised by 9.35 °C to match UV melts; settings: sodium 0.088 M
In short: as §1

Sequence | folding enthalpy [1] [kcal/mol] | Tm [2] [°C]
GCCTAGCGAAAGCCAGGC ((((.((....)).)))) | -29.4 | 62.2
GCCTAGCGAAAGCCGGGC (((..((....))..))) | -20.1 | 57.1
GCCTAGCGAAAGCCTGGC (((..((....))..))) | -19.6 | 52.1
GCCTAGCGAAAGCGATGC ((.(.((....)).).)) | -13.4 | 44.1
GCCTAGCGAAAGCTCCGC ((..(((....)))..)) | -9.3 | 25.9
GCCTAGCGAAAGCTTAGC ((..(((....)))..)) | -12.6 | 36.8
GCCTAGCGAAAGCTTCGC ((..(((....)))..)) | -7.98 | 44.6
GCCTAGGGAAACCTAGGC (((((((....))))))) | -36.9 | 67.5
GCCTATGGAAACATAGAC (.(((((....))))).) | -17.4 | 32.6
GCCTATGGAAACGTAGGC (((((.(....).))))) | -39.8 | 51.1
GCCTATTCGAAAGAAGGC (((..(((....)))))) | -20.6 | 38.2
GCCTCAGGAAACTGAAGC ((.((((....)))).)) | -24.9 | 36.3
GCCTCAGGAAACTGAGAC (.(((((....))))).) | -20.8 | 38.4
GCCTCAGGAAACTGGGGC (((.(((....))).))) | -41.9 | 56
GCCTCCGAAAGGAATGGC ((((((....)))..))) | -23 | 49.9
GCCTCCGAAAGGAGTGGC ((((((....)))..))) | -17.1 | 50.3
GCCTCCGAAAGGATGGC ((((((....))).))) | -36.6 | 57
GCCTCGCGAAAGCATGGC (((..((....))..))) | -18.4 | 53.3
GCCTCGCGAAAGCCACGC ((.(.((....)).).)) | -6.05 | 20.5
GCCTCGCGAAAGCGACGC ((.((((....)))).)) | -16.5 | 52.6
GCCTCGCGAAAGCGATGC ((.((((....)))).)) | -16.7 | 58.2
GCCTCGCGAAAGCTAAGC ((.(.((....)).).)) | -6.03 | 25.6
GCCTCGCGAAAGCTACGC ((.(.((....)).).)) | -5.87 | 20

Sequence | folding enthalpy [1] [kcal/mol] | Tm [2] [°C]
GCCTCGCGAAAGCTTGGC (((..((....))..))) | -25.5 | 51.4
GCCTCGGGAAACCGGGGC (((.(((....))).))) | -36.4 | 66.3
GCCTCTGGAAACAGAAGC ((.((((....)))).)) | -24.2 | 35.6
GCCTCTTCGAAAGAAGGC (((..(((....)))))) | -14.8 | 39.4
GCCTGAGAAATCAGGC ((((((....)))))) | -39.2 | 62.5
GCCTGAGGAAACTTAGGC ((((.((....)).)))) | -31.2 | 48.8
GCCTGCCCGAAAGGGGGC (((..(((....)))))) | -12.6 | 58.1
GCCTGCGGAAACGCAGAC (.(((((....))))).) | -12.1 | 50
GCCTGGAAACAGGC (((((....))))) | -27.1 | 63.4
GCCTGGCGAAAGCAATGC ((.(.((....)).).)) | -7.84 | 26.9
GCCTGGCGAAAGCCCAGC ((..(((....)))..)) | -10.9 | 47.3
GCCTGGCGAAAGCCTCGC ((..(((....)))..)) | -9.28 | 45.3
GCCTGGGCGAAAGCCGGC (((..(((....)))))) | -23.7 | 55.2
GCCTGGGGAAACTCGGGC (((.(.(....).).))) | -31.8 | 46.7
GCCTGGTCGAAAGACGGC (((..(((....)))))) | -25.3 | 52.2
GCCTGTCGAAAGACCGGC (((.(((....))).))) | -39.5 | 55.8
GCCTGTCGAAAGACGGC (((.(((....)))))) | -31.2 | 56.5
GCCTGTGCGAAAGCAGGC (((..(((....)))))) | -26.6 | 56.5
GCCTGTGGAAACGCAGGC (((((.(....).))))) | -38 | 59.9
GCCTGTGGAAACGTAGGC ((((..(....)..)))) | -28 | 48.2
GCCTTACGAAAGTACGGC (((.(((....))).))) | -46.5 | 52.2
GCCTTAGGAAACTAAGAC (.(((((....))))).) | -13.8 | 30.1
GCCTTCGAAAGAAAGGC ((((((....))).))) | -30.3 | 54

Sequence | folding enthalpy [1] [kcal/mol] | Tm [2] [°C]
GCCTTCGAAAGAACTGGC ((((((....)))..))) | -21.9 | 35.7
GCCTTCGAAAGAAGCGGC ((((((....)))..))) | -18.1 | 47.2
GCCTTCGAAAGAAGGGGC ((((((....)))..))) | -17.8 | 53.8
GCCTTCGGAAACGAGGGC (((.(((....))).))) | -33.6 | 56.7
GCCTTCTCGAAAGAGGGC (((..(((....)))))) | -23.8 | 44.3
GCCTTGCGAAAGCAAAGC ((.((((....)))).)) | -14.9 | 55.9
GCCTTGCGAAAGCAACGC ((.((((....)))).)) | -14.3 | 54.7
GCCTTGCGAAAGCAATGC ((.((((....)))).)) | -17.4 | 56.9
GCCTTGCGAAAGCACAGC ((..(((....)))..)) | -7.49 | 45.1
GCCTTGCGAAAGCACGGC (((.(((....))).))) | -49.4 | 57.8
GCCTTGCGAAAGCATGGC (((.(((....))).))) | -44.8 | 62.1
GCCTTGCGAAAGCGTGGC (((..((....))..))) | -22.8 | 60.3
GCCTTGCGAAAGCTATGC ((.(.((....)).).)) | -8.48 | 44.5
GCCTTGGCGAAAGCCGGC (((..(((....)))))) | -12.9 | 56.9
GCCTTTCGAAAGAACGGC (((.(((....))).))) | -39.5 | 48.8
GCCTTTGGAAACAAAAGC ((.((((....)))).)) | -12.2 | 29.3
GCCTTTGGAAACAAAGAC (.(((((....))))).) | -21.9 | 34.7
GCCTTTGGAAACAAAGGC (((((((....))))))) | -38.4 | 66.7
GCGAAAATCGC ((((...)))) | -14.1 | 45
GCGAAACATCGC ((((....)))) | -21.5 | 48.7
GCGAAACGAAAGTTACGC (((.(((....))).))) | -40.1 | 58.6
GCGAAACGAAAGTTCGC (((.(((....)))))) | -32.9 | 62.7
